MIC and ED50 data for 9 compounds are collected here from ChEMBL document CHEMBL1126564, “Synthesis and antimicrobial evaluation of a series of 7-[3-amino (or aminomethyl)-4-aryl (or cyclopropyl)-1-pyrrolidinyl]-4-quinolone- and -1,8-naphthyridone-3-carboxylic acids” (1993).

What all share (format): functional
Experiment [1] relates to Escherichia coli. Briefly: Minimum inhibitory concentration against Escherichia coli Vogel. Particulars: Escherichia coli; read-out: MIC. A digest of the protocol: (§1)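 Standard microdilution method against a panel of five Gram-negative and five Gram-positive bacterial strains. The MIC (µg/mL) was recorded for each strain.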
For experiment [2], the system named is Enterobacter cloacae. Put plainly: Minimum inhibitory concentration against […] MA-2646. The settings on record: Enterobacter cloacae; read-out: MIC. In a few lines: as §1
Experiment [3] has as its system Pseudomonas aeruginosa. Briefly: Minimum inhibitory concentration against Pseudomonas aeruginosa UI-18. Particulars: Pseudomonas aeruginosa; read-out: MIC. In a few lines: as §1
Experiment [4] deals with Staphylococcus aureus. Briefly: Minimum inhibitory concentration against Staphylococcus aureus UC-76. The settings on record: Staphylococcus aureus; read-out: MIC. A digest of the protocol:
as §1

Experiment [5] concerns Providencia rettgeri. Briefly: Minimum inhibitory concentration against Providencia rettgeri M-1771. Particulars: Providencia rettgeri; read-out: MIC. In a few lines:
as §1

Experiment [6] has as its system Enterococcus faecalis. Briefly: Minimum inhibitory concentration against […] MGH-2. The settings on record: Enterococcus faecalis; read-out: MIC. In a few lines:
as §1

Experiment [7] deals with Streptococcus pyogenes. Put plainly: Minimum inhibitory concentration against Streptococcus pyogenes C-203. The settings on record: Streptococcus pyogenes; read-out: MIC. In a few lines: as §1
The subject of experiment [8] is Streptococcus pneumoniae. Put plainly: Minimum inhibitory concentration against Streptococcus pneumoniae SV-1. Particulars: Streptococcus pneumoniae; read-out: MIC. In a few lines: as §1
For experiment [9], the species on record is Mus musculus. Put plainly: Median protective dose determined in acute lethal system infection caused by Escherichia coli vogel in CD-1 mice (single dose perorally). Particulars: po, read-out: PD50. In a few lines: (§2)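 Acute lethal systemic infection in female Charles River CD-1 mice; compound given once, orally (po) or subcutaneously (sc), at the time of challenge. Median protective dose (PD50, mg/kg) derived from survival.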

In experiment [10] the test system is Klebsiella pneumoniae. Put plainly: Minimum inhibitory concentration against Klebsiella pneumoniae MGH-2. The settings on record: Klebsiella pneumoniae; read-out: MIC. In a few lines: as §1
Experiment [11] has as its system Staphylococcus aureus. Briefly: Minimum inhibitory concentration against Staphylococcus aureus H-228. Particulars: Staphylococcus aureus; read-out: MIC. In a few lines:
as §1

Experiment [12] deals with Mus musculus. Put plainly: Median protective dose determined in acute lethal system infection caused by Escherichia coli vogel in CD-1 mice (single dose sc). The settings on record: read-out: PD50. In a few lines: as §2
For experiment [13], the system named is Mus musculus. Put plainly: Median protective dose determined in acute lethal system infection caused by Streptococcus pyogenes C-203 in CD-1 mice (single dose sc). The settings on record: read-out: PD50. A digest of the protocol: as §2
For experiment [14], the species on record is Mus musculus. Briefly: Median protective dose determined in acute lethal system infection caused by Streptococcus pyogenes C-203 in CD-1 mice (single dose perorally). Particulars: po, read-out: PD50. A digest of the protocol:
as §2

≈ marks a conversion by molar mass, not a printed value.

The MIC is the least concentration at which growth counts as inhibited. For the compound `Nc1ccc(C2CN(c3nc4c(cc3F)c(=O)c(C(=O)O)cn4C3CC3)CC2N)cc1` (trans isomer), the MIC in experiment [1] was determined as 0.1 µg/mL (≈ 0.236 µM); in [2], 0.1 µg/mL (≈ 0.236 µM); in experiment [3] it was 1.6 µg/mL (≈ 3.78 µM); in experiment [4], 0.05 µg/mL (≈ 0.118 µM); in experiment [5], 0.4 µg/mL (≈ 0.945 µM); in experiment [6] it was 0.2 µg/mL (≈ 0.472 µM). The minimum inhibitory concentration (MIC) in [7], in experiment [8], in experiment [10] and in [11] was 0.2 µg/mL (≈ 0.472 µM) throughout. For the same compound, the ED50 stood at 24 mg/kg in [9] and 3.1 mg/kg in experiment [12].
Regarding `CC(C)c1ccc(C2CN(c3c(F)cc4c(=O)c(C(=O)O)cn(C5CC5)c4c3F)CC2N)cc1` (trans isomer), the MIC in experiment [1] was determined as 0.4 µg/mL (≈ 0.856 µM); in [2], 0.4 µg/mL (≈ 0.856 µM); in [3] it was 3.1 µg/mL (≈ 6.63 µM); in experiment [4], 0.025 µg/mL (≈ 0.0535 µM); in experiment [5], 0.4 µg/mL (≈ 0.856 µM); in [6], 0.2 µg/mL (≈ 0.428 µM). The MIC in experiment [7] turned out to be 0.2 µg/mL (≈ 0.428 µM); in experiment [8] it was 0.2 µg/mL (≈ 0.428 µM); in experiment [10] it was 0.4 µg/mL (≈ 0.856 µM); in experiment [11], 0.05 µg/mL (≈ 0.107 µM). Also, the values for the ED50 in experiment [13] and in experiment [14] were 90 mg/kg and 100 mg/kg, respectively.
Regarding `COC(=O)c1ccc(C2CN(c3c(F)cc4c(=O)c(C(=O)O)cn(C5CC5)c4c3F)CC2N)cc1` (stereo unspecified), the minimum inhibitory concentration (MIC) turned out to be 0.4 µg/mL (≈ 0.827 µM) in [1]; 0.4 µg/mL (≈ 0.827 µM) in [2]; 3.1 µg/mL (≈ 6.41 µM) in experiment [3]; 0.05 µg/mL (≈ 0.103 µM) in [4]; 1.6 µg/mL (≈ 3.31 µM) in experiment [5]; 0.4 µg/mL (≈ 0.827 µM) in experiment [6]. Besides, the MIC in experiment [7] stood at 0.4 µg/mL (≈ 0.827 µM); in experiment [8] it was 0.4 µg/mL (≈ 0.827 µM); in experiment [10], 0.8 µg/mL (≈ 1.65 µM); in experiment [11], 0.1 µg/mL (≈ 0.207 µM).
Regarding `NC1CN(c2c(F)cc3c(=O)c(C(=O)O)cn(C4CC4)c3c2F)CC1c1ccc(Cl)c(Cl)c1` (trans isomer), the minimal inhibitory concentration (MIC) was found to be 0.1 µg/mL (≈ 0.202 µM) in experiment [1]; 0.2 µg/mL (≈ 0.405 µM) in experiment [2]; 1.6 µg/mL (≈ 3.24 µM) in [3]; 0.013 µg/mL (≈ 0.0263 µM) in experiment [4]; 0.2 µg/mL (≈ 0.405 µM) in experiment [5]; 0.1 µg/mL (≈ 0.202 µM) in experiment [6]. For the same compound, the minimum inhibitory concentration (MIC) in experiment [7] was found to be 0.1 µg/mL (≈ 0.202 µM); in experiment [8], 0.1 µg/mL (≈ 0.202 µM); in experiment [10], 0.2 µg/mL (≈ 0.405 µM); in experiment [11] it was 0.05 µg/mL (≈ 0.101 µM).
Consider `Nc1c(F)c(N2CC(N)C(c3ccc(F)cc3)C2)c(F)c2c1c(=O)c(C(=O)O)cn2C1CC1` (trans isomer), for which the MIC is 0.1 µg/mL (≈ 0.218 µM) in [1]; 0.1 µg/mL (≈ 0.218 µM) in experiment [2]; 1.6 µg/mL (≈ 3.49 µM) in experiment [3]; 0.013 µg/mL (≈ 0.0284 µM) in experiment [4]; 0.2 µg/mL (≈ 0.436 µM) in experiment [5]; 0.1 µg/mL (≈ 0.218 µM) in [6]. For the same compound, the MIC is 0.1 µg/mL (≈ 0.218 µM) in experiment [7], 0.1 µg/mL (≈ 0.218 µM) in experiment [8], 0.1 µg/mL (≈ 0.218 µM) in experiment [10] and 0.025 µg/mL (≈ 0.0545 µM) in [11].
Consider `Nc1c(F)c(N2CC(N)C(c3ccc(O)cc3)C2)c(F)c2c1c(=O)c(C(=O)O)cn2C1CC1` (trans isomer), for which the minimal inhibitory concentration (MIC) in [1] was 0.05 µg/mL (≈ 0.11 µM); in experiment [2] it was 0.05 µg/mL (≈ 0.11 µM); in experiment [3], 0.8 µg/mL (≈ 1.75 µM); in experiment [4], 0.013 µg/mL (≈ 0.0285 µM); in experiment [5] it was 0.1 µg/mL (≈ 0.219 µM); in experiment [6], 0.05 µg/mL (≈ 0.11 µM). The minimum inhibitory concentration (MIC) in [7] turned out to be 0.1 µg/mL (≈ 0.219 µM); in experiment [8] it was 0.05 µg/mL (≈ 0.11 µM); in experiment [10], 0.05 µg/mL (≈ 0.11 µM); in [11], 0.05 µg/mL (≈ 0.11 µM).
With `NCc1cccc(C2CN(c3nc4c(cc3F)c(=O)c(C(=O)O)cn4C3CC3)CC2N)c1` (trans isomer), the MIC in experiment [1] was 0.8 µg/mL (≈ 1.83 µM); in experiment [2], 0.8 µg/mL (≈ 1.83 µM); in experiment [3], 3.1 µg/mL (≈ 7.09 µM); in [4] it was 0.4 µg/mL (≈ 0.914 µM); in [5] it was 1.6 µg/mL (≈ 3.66 µM); in experiment [6], 0.8 µg/mL (≈ 1.83 µM). Moreover, the minimal inhibitory concentration (MIC) in experiment [7] amounted to 0.2 µg/mL (≈ 0.457 µM); in experiment [8] it was 0.2 µg/mL (≈ 0.457 µM); in experiment [10], 0.8 µg/mL (≈ 1.83 µM); in experiment [11], 3.1 µg/mL (≈ 7.09 µM).
Take `NCc1cccc(C2CN(c3nc4c(cc3F)c(=O)c(C(=O)O)cn4C3CC3)CC2CN)c1` (trans isomer): the MIC in [1] is 3.1 µg/mL (≈ 6.87 µM); in experiment [2] it was 3.1 µg/mL (≈ 6.87 µM); in experiment [3] it was 12.5 µg/mL (≈ 27.7 µM); in experiment [4], 0.8 µg/mL (≈ 1.77 µM); in experiment [5], 6.3 µg/mL (≈ 14 µM); in experiment [6], 1.6 µg/mL (≈ 3.54 µM). The MIC is 0.2 µg/mL (≈ 0.443 µM) in experiment [7], 0.8 µg/mL (≈ 1.77 µM) in experiment [8], 3.1 µg/mL (≈ 6.87 µM) in experiment [10] and 3.1 µg/mL (≈ 6.87 µM) in experiment [11].
As for `Nc1ccc(C2CN(c3c(F)cc4c(=O)c(C(=O)O)cn(C5CC5)c4c3F)CC2N)cc1` (trans isomer), the minimum inhibitory concentration (MIC) turned out to be 0.05 µg/mL (≈ 0.114 µM) in experiment [1]; 0.05 µg/mL (≈ 0.114 µM) in experiment [2]; 0.8 µg/mL (≈ 1.82 µM) in [3]; 0.025 µg/mL (≈ 0.0568 µM) in [4]; 0.2 µg/mL (≈ 0.454 µM) in experiment [5]; 0.1 µg/mL (≈ 0.227 µM) in experiment [6]. In addition, the MIC in experiment [7], in experiment [8], in experiment [10] and in [11] was 0.1 µg/mL (≈ 0.227 µM) throughout. In addition, the ED50 in [9] was 10 mg/kg; in experiment [12] it was 1.6 mg/kg.
